IMP-1 inhibitor: inhibitors of Pseudomonas aeruginosa IMP-1 metallo-beta-lactamase. AID 1556. hit rate 0.45% among 290,000. inhibition, % at 5.6 µM. purified IMP-1, nitrocefin hydrolysis, epi-absorbance fluorescence;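 active means inhibition above the mean plus 3 SD of all compounds in the same screening run, cut at about 4.5% in these data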
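System: Purified recombinant IMP-1 metallo-beta-lactamase enzyme | Measured by: Fluorescence quenching readout, ex 480/em 530 nm | Replication: Singlicate | Incubation: 15 min preincubation plus 25 min reaction at 25 °C | Evaluation: Percent inhibition from optical density relative to buffer-blank wells | Benchmarks: DMSO with and without IMP-1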
ERp5 inh: blocks human ERp5 reductase activity on insulin | ERp5 insulin aggregation, absorbance 650 nm, 90 min | inhibition, % at 9.99 µM | hit rate 0.05% among 350,000;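 active means mean replicate inhibition above about 25%, with every replicate also reaching it, limit read from the data, passing the limit was not always enough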
Target sequence (Q15084 whole entry, looked up): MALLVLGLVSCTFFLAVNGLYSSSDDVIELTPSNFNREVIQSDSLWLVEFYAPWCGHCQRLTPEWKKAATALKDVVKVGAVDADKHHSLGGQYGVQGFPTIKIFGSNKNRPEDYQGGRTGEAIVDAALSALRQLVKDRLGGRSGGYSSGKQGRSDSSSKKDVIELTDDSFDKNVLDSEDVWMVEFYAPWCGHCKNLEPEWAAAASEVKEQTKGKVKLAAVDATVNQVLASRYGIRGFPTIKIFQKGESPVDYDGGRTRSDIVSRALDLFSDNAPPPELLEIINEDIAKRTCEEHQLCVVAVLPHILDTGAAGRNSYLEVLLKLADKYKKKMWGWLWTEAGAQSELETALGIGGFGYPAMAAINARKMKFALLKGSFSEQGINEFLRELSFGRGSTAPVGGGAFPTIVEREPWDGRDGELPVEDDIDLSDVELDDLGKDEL
PDI inh: inhibitors of human protein disulfide isomerase. PDI insulin aggregation turbidity, A650, 90 min. inhibition, % at 10 µM. hit rate 0.052% among 350,000;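 active means mean inhibition across replicates of 30% or more, whatever share of single replicates reach that level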
PglD DTNB: blocks C. jejuni PglD acetyltransferase activity; purified PglD enzyme, DTNB colorimetric CoA detection; inhibition, % at 12.5 µM; hit rate 0.098% among 360,000; in the data active means inhibition above about 16%, passing the limit was not always enough
VIM-2 inh: inhibitors of Pseudomonas aeruginosa VIM-2 metallo-beta-lactamase; purified VIM-2, nitrocefin hydrolysis, epi-absorbance fluorescence; inhibition, % at 5.6 µM; hit rate 0.89% among 290,000; AID 1527;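 active means inhibition above the mean of all tested compounds plus 3 SD, cutoff set per screening run, cut at about 7.5% in these data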;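 further: red hydrolysis product quenches plate fluorescence so inhibitors raise well fluorescence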
PvdQ inh: P. aeruginosa PvdQ acylase inhibition. purified PvdQ acylase, fluorescence plate reader. inhibition, % at 10 µM. hit rate 0.063% among 340,000; in the data active means inhibition above about 30%, passing the limit was not always enough
Hits are given with their value. Shown are actives, neighbours in structure and some others; about 1% of the full set was active somewhere.

For COc1ccc(NC(=O)N[C@H]2CC[C@@H](CCn3cc(-c4ccccc4)nn3)O[C@H]2CO)cc1 the results were ERp5 inh inactive and PglD DTNB inactive.
`CCOC(=O)C1CCN(S(=O)(=O)c2ccc3[nH]c4c(c3c2)CCCC4)CC1` gave IMP-1 inhibitor inactive, ERp5 inh inactive, PDI inh inactive, PglD DTNB inactive, VIM-2 inh 8.1 and PvdQ inh inactive.
`C/C=C/c1cnc2c(c1)C(=O)N([C@H](C)CO)C[C@@H](C)[C@H](CN(C)C(=O)Nc1c(C)noc1C)O2` gave ERp5 inh inactive and PglD DTNB inactive.
O=C(O)[C@H]1Cc2ccccc2CN1S(=O)(=O)c1ccc(F)cc1 was read as IMP-1 inhibitor inactive, ERp5 inh inactive, PDI inh inactive, PglD DTNB inactive, VIM-2 inh inactive and PvdQ inh inactive.
For O=C1c2ccccc2S(=O)(=O)N1Cc1nnc(-c2ccccc2Br)o1 the results were IMP-1 inhibitor inactive, PDI inh inactive, PglD DTNB inactive, VIM-2 inh inactive and PvdQ inh inactive.
`Cc1c(C(=O)NCc2cccs2)oc2ccc(Br)cc12` gave IMP-1 inhibitor 5.3, PDI inh inactive, PglD DTNB inactive, VIM-2 inh inactive and PvdQ inh inactive.
Screening CNC[C@H]1Oc2ccc(NC(=O)Cc3cn(C)c4ccccc34)cc2C(=O)N([C@@H](C)CO)C[C@H]1C returned ERp5 inh inactive and PglD DTNB inactive.
For O=C(O)C1=C(C(=O)Nc2ccc(F)c(Cl)c2)CCCC1 the results were IMP-1 inhibitor 10, PDI inh inactive, PglD DTNB inactive, VIM-2 inh inactive and PvdQ inh inactive.
`O=c1[nH]nc(Sc2ncnc3sccc23)n1CCc1ccccc1` gave IMP-1 inhibitor inactive, PDI inh inactive, PglD DTNB inactive, VIM-2 inh 9.7 and PvdQ inh inactive.
`CO[C@@H]1CN(C)C(=O)c2cc(NC(=O)Nc3c(C)noc3C)ccc2OC[C@@H](C)N(CCC(F)(F)F)C[C@@H]1C` gave ERp5 inh inactive and PglD DTNB inactive.
`CC(C)(C)C(=O)NC(=S)Nc1ccc(Cc2ccncc2)cc1` gave IMP-1 inhibitor 7.7, ERp5 inh inactive, PDI inh inactive, PglD DTNB inactive, VIM-2 inh inactive and PvdQ inh inactive.
C[C@@H]1CCCCO[C@H](CN(C)CC2CCCCC2)[C@H](C)CN([C@@H](C)CO)C(=O)c2cc(NC(=O)Nc3ccc4c(c3)OCO4)ccc2O1 was read as ERp5 inh inactive and PglD DTNB inactive.
For CN(C)C(=O)c1ccc(-c2ccc3c(c2)[C@H]2[C@H](CCN2C(=O)c2ccccn2)[C@H](CO)N3)cc1 the results were PglD DTNB inactive.
Screening COc1ccccc1Nc1c2c(nc3ccc(N)cc13)CCCC2 returned IMP-1 inhibitor inactive, ERp5 inh inactive, PDI inh inactive, PglD DTNB inactive, VIM-2 inh 8.7 and PvdQ inh inactive.
`O=C(CCl)Nc1ccccc1Sc1ccc(Cl)cc1` gave IMP-1 inhibitor inactive, PDI inh 50, PglD DTNB inactive, VIM-2 inh inactive and PvdQ inh inactive.
C[C@H]1CN([C@@H](C)CO)C(=O)c2cccc(NC(=O)c3nc4ccccc4s3)c2O[C@@H]1CN(C)C(=O)Nc1ccc(C(F)(F)F)cc1 was read as ERp5 inh 27 and PglD DTNB inactive.
`N#Cc1c(NC(=O)C(=O)NCCCN2CCOCC2)sc2c1CCCC2` gave IMP-1 inhibitor inactive, ERp5 inh inactive, PDI inh inactive, PglD DTNB inactive, VIM-2 inh inactive and PvdQ inh inactive.
Screening C[C@H]1CN([C@@H](C)CO)C(=O)c2ccccc2-c2ccccc2CO[C@@H]1CN(C)S(=O)(=O)c1ccc(F)cc1 returned ERp5 inh inactive and PglD DTNB inactive.
`CO[C@H]1CN(C)C(=O)c2cc(NC(C)=O)ccc2OC[C@@H](C)NC[C@@H]1C` gave ERp5 inh inactive and PglD DTNB 19.
Screening CCCCC(=O)OC1CCC2C3CCc4cc(O)ccc4C3CCC12C (stereo unspecified) returned ERp5 inh inactive, PDI inh 71, PglD DTNB inactive and PvdQ inh inactive.

Screening results: PubChem, several laboratories
